Measurements reported in ChEMBL document CHEMBL1123603, “Synthesis of angiotensin II antagonists with variations in position 5” (J Med Chem, 1987).
Square brackets hold non-standard residues; d marks the D form. Peptide text beside a SMILES is read from it. * marks the point of attachment. Gly(cPent) = N[C@H](C(=O)O)C1CCCC1; Chg = N[C@H](C(=O)O)C1CCCCC1; Lac = C[C@H](O)C(=O)O; Glycolyl = O=C(CO)*; Sar = CNCC(=O)O

Tests used:
Angiotensin II receptor = molecular target: T1, Angiotensin II receptor (Rattus norvegicus, UniProt P29089+P25095+P35351); assay: Antagonistic effect against Angiotensin II receptor in zona glomerulosa; format: functional
T1 sequence (P29089 whole entry): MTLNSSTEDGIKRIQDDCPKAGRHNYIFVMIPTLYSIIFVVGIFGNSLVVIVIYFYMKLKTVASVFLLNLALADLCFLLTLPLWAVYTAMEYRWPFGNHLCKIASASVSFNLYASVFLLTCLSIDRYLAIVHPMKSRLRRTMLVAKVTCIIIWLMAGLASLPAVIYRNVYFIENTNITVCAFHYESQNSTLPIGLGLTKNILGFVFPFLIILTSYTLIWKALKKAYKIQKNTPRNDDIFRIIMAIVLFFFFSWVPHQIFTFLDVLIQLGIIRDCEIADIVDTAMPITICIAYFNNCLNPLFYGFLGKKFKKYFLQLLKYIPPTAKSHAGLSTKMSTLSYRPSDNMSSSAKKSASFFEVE
T1 sequence (P25095 whole entry): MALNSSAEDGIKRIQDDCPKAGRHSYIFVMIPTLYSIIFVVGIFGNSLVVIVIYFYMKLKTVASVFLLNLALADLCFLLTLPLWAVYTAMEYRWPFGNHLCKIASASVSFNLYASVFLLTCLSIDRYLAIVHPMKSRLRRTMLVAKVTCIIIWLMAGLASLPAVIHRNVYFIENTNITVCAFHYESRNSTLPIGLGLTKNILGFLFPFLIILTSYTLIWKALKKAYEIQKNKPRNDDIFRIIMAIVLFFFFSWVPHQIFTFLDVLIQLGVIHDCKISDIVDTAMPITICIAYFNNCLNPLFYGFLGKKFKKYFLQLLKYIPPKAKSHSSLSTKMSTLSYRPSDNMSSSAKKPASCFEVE
T1 sequence (P35351 whole entry): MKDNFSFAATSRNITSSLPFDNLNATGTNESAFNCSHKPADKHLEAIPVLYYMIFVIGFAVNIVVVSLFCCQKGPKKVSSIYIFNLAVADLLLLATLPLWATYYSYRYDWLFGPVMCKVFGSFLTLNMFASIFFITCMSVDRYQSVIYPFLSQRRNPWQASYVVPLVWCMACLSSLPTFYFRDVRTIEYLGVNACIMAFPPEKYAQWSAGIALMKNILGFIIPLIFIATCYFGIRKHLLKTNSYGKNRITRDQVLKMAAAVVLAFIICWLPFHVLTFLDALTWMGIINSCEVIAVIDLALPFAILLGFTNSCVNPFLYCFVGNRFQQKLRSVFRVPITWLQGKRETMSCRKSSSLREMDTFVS
How it was run: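 Dispersed zona glomerulosa cells from male CFY rats, 250–300 g. Capsules digested with collagenase 2 mg/mL and DNase 0.1 mg/mL, 2 × 25 min at 37 °C. Cells 3.0–3.5 × 10⁶/mL in Krebs–Ringer glucose buffer, 5 g/L albumin. Antagonists 2 × 10⁻¹²–2 × 10⁻⁶ M, alone or with 2 × 10⁻⁸ M AII, duplicate or triplicate. Aldosterone by RIA after CHCl3 extraction; pA2 values.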

Rattus norvegicus [1] = assay: Tested in vivo on the angiotensin II induced rise of blood pressure after intravenous administration of 1.25 ug/kg in conscious rats; format: functional
How it was run: (§1)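 Conscious, free-moving rats, carotid artery linked to a pressure transducer 24 h after surgery. One analogue per rat, in 0.9% NaCl with 5 g/L BSA, given as a 10-s iv bolus into the jugular vein. Doses 1.25–20 μg/kg in random order, one every 20 min. Maximal blood pressure rise recorded; 6 rats; ANOVA with Dunnett's test.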

Rattus norvegicus [2] = assay: Tested in vivo on the angiotensin II induced rise of blood pressure after intravenous administration of 10 ug/kg in conscious rats; format: functional; how it was run: as §1
Rattus norvegicus [3] = assay: Tested in vivo on the angiotensin II induced rise of blood pressure after intravenous administration of 2.5 ug/kg in conscious rats; format: functional; how it was run: as §1
Rattus norvegicus [4] = assay: Tested in vivo on the angiotensin II induced rise of blood pressure after intravenous administration of 20 ug/kg in conscious rats; format: functional; how it was run: as §1
Rattus norvegicus [5] = assay: Tested in vivo on the angiotensin II induced rise of blood pressure after intravenous administration of 5 ug/kg in conscious rats; format: functional; how it was run: as §1
[6] = molecular target: Angiotensin II receptor (Oryctolagus cuniculus); assay: Antagonistic effect against Angiotensin II receptor in rabbit aortic strip

SMILES | pA2 (Angiotensin II receptor) | pA2 [6] | Blood pressure (Rattus norvegicus [1]) | Blood pressure (Rattus norvegicus [2]) | Blood pressure (Rattus norvegicus [3]) | Blood pressure (Rattus norvegicus [4]) | Blood pressure (Rattus norvegicus [5])
CNCC(=O)N[C@@H](CCCN=C(N)N)C(=O)N[C@H](C(=O)N[C@@H](Cc1ccc(O)cc1)C(=O)N[C@H](C(=O)N[C@@H](Cc1c[nH]cn1)C(=O)N1CCC[C@H]1C(=O)N[C@@H](C)C(=O)O)C1CCCC1)C(C)C | 9.933 | 9.42 | 5.8 mmHg | 17.5 mmHg | 10 mmHg | 14.2 mmHg | 10 mmHg
CC(C)[C@H](NC(=O)[C@H](CCCN=C(N)N)NC(=O)[C@H](C)O)C(=O)N[C@@H](Cc1ccc(O)cc1)C(=O)N[C@H](C(=O)N[C@@H](Cc1c[nH]cn1)C(=O)N1CCC[C@H]1C(=O)O[C@@H](C)C(=O)O)C1CCCC1 (H-[Lac]RVY[Gly(cPent)]HP[Lac]-OH) | 8.392 | 8.52 | 5.8 mmHg | 10 mmHg | 5 mmHg | 15 mmHg | 5 mmHg
CC[C@H](C)[C@H](NC(=O)[C@H](Cc1ccc(O)cc1)NC(=O)[C@@H](NC(=O)[C@H](CCCN=C(N)N)NC(=O)[C@H](C)O)C(C)C)C(=O)N[C@@H](Cc1c[nH]cn1)C(=O)N1CCC[C@H]1C(=O)O[C@@H](C)C(=O)O | 7.999 | 9.5 | 4.2 mmHg | 10 mmHg | 5.8 mmHg | 16.7 mmHg | 11.7 mmHg
CNCC(=O)N[C@@H](CCCNC(=N)N)C(=O)N[C@H](C(=O)N[C@@H](Cc1ccc(O)cc1)C(=O)N[C@H](C(=O)N[C@@H](Cc1cnc[nH]1)C(=O)N1CCC[C@H]1C(=O)N[C@@H](C)C(=O)O)C(C)C)C(C)C [SARALASIN] | – | – | 7.9 mmHg | 15 mmHg | 9.3 mmHg | 20 mmHg | 12.1 mmHg

More lines, main results first:

pA2 (Angiotensin II receptor) | pA2 [6] | SMILES | Blood pressure (Rattus norvegicus [1]) | Blood pressure (Rattus norvegicus [2]) | Blood pressure (Rattus norvegicus [3]) | Blood pressure (Rattus norvegicus [4]) | Blood pressure (Rattus norvegicus [5])
9.981 | 11.18 | CNCC(=O)N[C@@H](CCCN=C(N)N)C(=O)N[C@H](C(=O)N[C@@H](Cc1ccc(O)cc1)C(=O)N[C@H](C(=O)N[C@@H](Cc1c[nH]cn1)C(=O)N1CCC[C@H]1C(=O)N[C@@H](C)C(=O)O)C1CCCCC1)C(C)C | 10.29 mmHg | 16.4 mmHg | 17.9 mmHg | – | 16.9 mmHg
9.649 | 11.09 | CNCC(=O)N[C@@H](CCCN=C(N)N)C(=O)N[C@H](C(=O)N[C@@H](Cc1ccc(O)cc1)C(=O)N[C@H](C(=O)N[C@@H](Cc1c[nH]cn1)C(=O)N1CCC[C@H]1C(=O)O[C@@H](C)C(=O)O)C1CCCC1)C(C)C (H-[Sar]RVY[Gly(cPent)]HP[Lac]-OH) | 5 mmHg | 11.7 mmHg | 10 mmHg | 11.7 mmHg | 9.2 mmHg
10.39 | 11.29 | CNCC(=O)N[C@@H](CCCN=C(N)N)C(=O)N[C@H](C(=O)N[C@@H](Cc1ccc(O)cc1)C(=O)N[C@H](C(=O)N[C@@H](Cc1c[nH]cn1)C(=O)N1CCC[C@H]1C(=O)O[C@@H](C)C(=O)O)C1CCCCC1)C(C)C (H-[Sar]RVY[Chg]HP[Lac]-OH) | 3.6 mmHg | 8.6 mmHg | 5.7 mmHg | 8.3 mmHg | 12.1 mmHg
8.614 | 9.53 | CC(C)[C@H](NC(=O)[C@H](CCCN=C(N)N)NC(=O)CO)C(=O)N[C@@H](Cc1ccc(O)cc1)C(=O)N[C@H](C(=O)N[C@@H](Cc1c[nH]cn1)C(=O)N1CCC[C@H]1C(=O)O[C@@H](C)C(=O)O)C1CCCCC1 (Glycolyl-RVY[Chg]HP[Lac]-OH) | 6.7 mmHg | 14.1 mmHg | 7.5 mmHg | 15.8 mmHg | 17.5 mmHg
